Reference: ChEMBL document CHEMBL3232738, “Arabinose 5-phosphate isomerase as a target for antibacterial design: studies with substrate analogues and inhibitors” (2014)
Converted amounts (≈) assume the structure as drawn. The source made the active and inactive calls. No cut-off for these calls is given here.

Tests used:
Pseudomonas aeruginosa [1] = test: Antibacterial activity against Pseudomonas aeruginosa PAO1 ATCC 15692 after 18 to 20 hrs by broth microdilution test; format: functional
Procedure, shortened: (§1)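 Broth microdilution in Mueller–Hinton broth: compounds in triplicate serial dilutions from 2 mM downward, inoculum about 5 × 10⁵ cfu mL⁻¹, 18–20 h at 37 °C. MIC was taken as the lowest concentration inhibiting growth. The wild-type strain was run without glucose 6-phosphate.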

Escherichia coli [2] = test: Antibacterial activity against Escherichia coli K-12 BW25113 after 18 to 20 hrs by broth microdilution test; format: functional; procedure, shortened: as §1
Escherichia coli [3] = test: Antibacterial activity against Escherichia coli K-12 BW25113 after 18 to 20 hrs by broth microdilution test in presence of glucose-6-phosphate; format: functional
Procedure, shortened: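 For E. coli BW25113, broth microdilution was run with glucose 6-phosphate added. Conditions: Mueller–Hinton broth, triplicate concentrations from 2 mM downward, about 5 × 10⁵ cfu mL⁻¹ inoculum, 18–20 h at 37 °C. MIC was the lowest concentration inhibiting growth.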

Escherichia coli [4] = test: Antibacterial activity against Escherichia coli AS19 after 18 to 20 hrs by broth microdilution test
Pseudomonas aeruginosa [5] = test: Binding affinity to Pseudomonas aeruginosa KdsD expressed Escherichia coli at 5 mM after 2 to 3 days by STD-NMR analysis
Procedure, shortened: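 N-His6 Pa-KdsD was expressed in E. coli M15/pREP4 (0.5 mM IPTG, 4 h), Ni-NTA purified (>95%). Ligand at 5 mM with enzyme in PBS pH 7.0, 25 °C, sampled after 0, 2 and 3 days. STD: 50 ms Gaussian pulses, 3 s saturation, on-resonance 7.9 ppm, off-resonance 40 ppm, 2 ms T1ρ filter; free-ligand reference spectra.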

| MIC (Pseudomonas aeruginosa [1]) [µM] | MIC (Escherichia coli [2]) [µM] | MIC (Escherichia coli [3]) [µM] | MIC (Escherichia coli [4]) [µM] | Activity (Pseudomonas aeruginosa [5]) | SMILES |
| --- | --- | --- | --- | --- | --- |
| > 2000 | > 2000 | > 2000 | 250 (≈ 44.5 µg/mL) | Active | CO[C@H]1O[C@H](C(=O)O)[C@@H](O)[C@@H]1O |
| > 2000 | > 2000 | > 2000 | 250 (≈ 61 µg/mL) | – | CO[C@H]1O[C@H](COP(=O)(O)O)[C@@H](O)[C@@H]1O |
| > 2000 | > 2000 | > 2000 | 250 (≈ 44.5 µg/mL) | Active | CO[C@@H]1O[C@H](C(=O)O)[C@@H](O)[C@@H]1O |

Continued, compound first:

| SMILES | MIC (Pseudomonas aeruginosa [1]) [µM] | MIC (Escherichia coli [2]) [µM] | MIC (Escherichia coli [3]) [µM] | MIC (Escherichia coli [4]) [µM] | Activity (Pseudomonas aeruginosa [5]) |
| --- | --- | --- | --- | --- | --- |
| CO[C@@H]1O[C@H](COP(=O)(O)O)[C@@H](O)[C@@H]1O | > 2000 | > 2000 | > 2000 | 250 (≈ 61 µg/mL) | – |
| O=C(NO)[C@H](O)[C@H](O)COP(=O)(O)O | – | – | – | – | Active |
| NC(=O)[C@H](O)[C@H](O)COP(=O)(O)O | – | – | – | – | Active |
| CC(=O)O[C@H](COP(=O)(O)O)[C@@H](O)C(=O)NO | – | – | – | – | Active |
